Source: ChEMBL document CHEMBL3351463, “Methyl effect in azumamides provides insight into histone deacetylase inhibition by macrocycles” (J Med Chem, 2014)
Calls of active or inactive are those of the source. The calls are words filed in the database; no cut-off is given here.

Key:
[1] = target: Histone deacetylase 2 (Homo sapiens, UniProt Q92769); assay: Inhibition of human recombinant HDAC2 using [Ac-Leu-Gly-Lys(Ac)-AMC substrate incubated for 15 to 30 mins
[2] = target: T1, Polyamine deacetylase HDAC10 (Homo sapiens, UniProt Q969S8); assay: Inhibition of human recombinant HDAC10 using Ac-Arg-His-Lys(Ac)-Lys(Ac)-AMC substrate incubated for 15 to 30 mins
T1 sequence (Q969S8 whole entry): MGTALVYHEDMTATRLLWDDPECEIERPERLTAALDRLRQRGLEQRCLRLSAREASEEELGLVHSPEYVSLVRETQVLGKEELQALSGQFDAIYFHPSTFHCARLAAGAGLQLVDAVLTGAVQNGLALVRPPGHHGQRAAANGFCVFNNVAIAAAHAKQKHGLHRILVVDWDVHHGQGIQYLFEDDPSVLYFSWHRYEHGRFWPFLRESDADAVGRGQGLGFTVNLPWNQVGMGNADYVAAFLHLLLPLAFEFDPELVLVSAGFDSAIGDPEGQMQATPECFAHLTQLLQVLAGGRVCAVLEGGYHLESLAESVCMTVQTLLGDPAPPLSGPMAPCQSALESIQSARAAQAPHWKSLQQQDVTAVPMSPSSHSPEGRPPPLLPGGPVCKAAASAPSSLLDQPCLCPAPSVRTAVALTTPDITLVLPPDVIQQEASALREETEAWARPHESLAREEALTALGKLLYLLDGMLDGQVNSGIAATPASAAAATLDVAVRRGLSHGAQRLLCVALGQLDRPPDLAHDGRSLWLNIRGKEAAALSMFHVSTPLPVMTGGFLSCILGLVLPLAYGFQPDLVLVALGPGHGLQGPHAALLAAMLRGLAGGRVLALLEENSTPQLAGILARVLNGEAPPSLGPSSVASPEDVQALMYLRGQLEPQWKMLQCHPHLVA

[3] = target: Histone deacetylase 1 (Homo sapiens, UniProt Q13547); assay: Inhibition of human recombinant HDAC1 using [Ac-Leu-Gly-Lys(Ac)-AMC substrate incubated for 15 to 30 mins
[4] = target: T2, Protein deacetylase HDAC6 (Homo sapiens, UniProt Q9UBN7); assay: Inhibition of human recombinant HDAC6 using [Ac-Leu-Gly-Lys(Ac)-AMC substrate incubated for 15 to 30 mins
T2 sequence (Q9UBN7 whole entry): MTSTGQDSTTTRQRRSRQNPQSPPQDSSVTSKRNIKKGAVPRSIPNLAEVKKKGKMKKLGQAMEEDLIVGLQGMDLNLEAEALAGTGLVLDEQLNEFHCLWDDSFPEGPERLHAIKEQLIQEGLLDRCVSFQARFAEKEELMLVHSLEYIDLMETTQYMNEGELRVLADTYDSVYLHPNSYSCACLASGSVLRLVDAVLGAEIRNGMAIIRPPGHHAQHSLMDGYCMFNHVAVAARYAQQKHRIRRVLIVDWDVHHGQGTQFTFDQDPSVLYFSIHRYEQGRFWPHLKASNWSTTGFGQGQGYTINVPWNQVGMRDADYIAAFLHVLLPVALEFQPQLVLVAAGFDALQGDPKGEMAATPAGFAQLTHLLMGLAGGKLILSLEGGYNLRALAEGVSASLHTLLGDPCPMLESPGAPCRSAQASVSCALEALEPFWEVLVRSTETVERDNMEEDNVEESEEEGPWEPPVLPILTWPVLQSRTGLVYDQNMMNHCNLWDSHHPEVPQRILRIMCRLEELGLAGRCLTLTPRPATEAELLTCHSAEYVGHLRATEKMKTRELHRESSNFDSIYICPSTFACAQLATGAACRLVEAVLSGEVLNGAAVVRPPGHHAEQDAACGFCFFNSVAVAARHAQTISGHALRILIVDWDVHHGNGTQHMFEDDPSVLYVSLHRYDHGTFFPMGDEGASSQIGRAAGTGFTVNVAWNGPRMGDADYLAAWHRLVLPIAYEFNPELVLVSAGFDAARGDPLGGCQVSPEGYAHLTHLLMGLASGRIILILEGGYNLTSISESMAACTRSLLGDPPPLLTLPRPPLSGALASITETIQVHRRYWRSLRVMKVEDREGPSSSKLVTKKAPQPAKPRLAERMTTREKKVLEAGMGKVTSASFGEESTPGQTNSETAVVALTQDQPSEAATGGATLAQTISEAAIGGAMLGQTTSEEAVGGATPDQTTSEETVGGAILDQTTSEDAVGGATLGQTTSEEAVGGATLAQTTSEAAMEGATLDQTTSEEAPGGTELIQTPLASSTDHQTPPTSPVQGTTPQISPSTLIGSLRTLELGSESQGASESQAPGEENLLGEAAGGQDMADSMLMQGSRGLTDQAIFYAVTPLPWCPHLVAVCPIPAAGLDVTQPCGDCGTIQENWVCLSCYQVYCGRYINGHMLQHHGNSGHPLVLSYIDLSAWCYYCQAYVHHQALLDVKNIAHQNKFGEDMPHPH

[5] = target: Histone deacetylase 3 (Homo sapiens, UniProt O15379); assay: Inhibition of human recombinant HDAC3 using [Ac-Leu-Gly-Lys(Ac)-AMC substrate incubated for 15 to 30 mins
[6] = target: T3, Histone deacetylase 8 (Homo sapiens, UniProt Q9BY41); assay: Inhibition of human recombinant HDAC8 using [Ac-Leu-Gly-Lys(Ac)-AMC substrate incubated for 15 to 30 mins
T3 sequence (Q9BY41 whole entry): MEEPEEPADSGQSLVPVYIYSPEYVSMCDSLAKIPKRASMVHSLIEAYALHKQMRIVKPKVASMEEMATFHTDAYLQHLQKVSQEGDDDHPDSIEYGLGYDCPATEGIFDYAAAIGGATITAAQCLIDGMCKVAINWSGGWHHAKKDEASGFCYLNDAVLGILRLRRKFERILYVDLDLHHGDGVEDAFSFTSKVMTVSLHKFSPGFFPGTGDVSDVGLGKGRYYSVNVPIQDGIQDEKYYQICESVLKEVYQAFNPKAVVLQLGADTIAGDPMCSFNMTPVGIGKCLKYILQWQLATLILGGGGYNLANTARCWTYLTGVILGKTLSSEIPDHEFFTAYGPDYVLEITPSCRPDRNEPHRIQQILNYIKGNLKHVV

[7] = target: T4, Histone deacetylase 11 (Homo sapiens, UniProt Q96DB2); assay: Inhibition of human recombinant HDAC11 using [Ac-Leu-Gly-Lys(Ac)-AMC substrate incubated for 15 to 30 mins
T4 sequence (Q96DB2 whole entry): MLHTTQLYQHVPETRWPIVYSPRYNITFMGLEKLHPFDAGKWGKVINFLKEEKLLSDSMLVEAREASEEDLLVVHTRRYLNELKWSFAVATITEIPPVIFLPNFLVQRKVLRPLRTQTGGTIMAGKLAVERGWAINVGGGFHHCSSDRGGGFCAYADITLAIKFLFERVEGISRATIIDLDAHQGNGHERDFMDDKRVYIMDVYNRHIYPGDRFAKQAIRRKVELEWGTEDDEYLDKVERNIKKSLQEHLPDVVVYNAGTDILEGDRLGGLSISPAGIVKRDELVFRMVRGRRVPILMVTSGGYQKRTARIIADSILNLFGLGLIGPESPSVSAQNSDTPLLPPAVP

[8] = Cytotoxic activity against human EB3 cells after 3 days by MTT assay; type: functional; details: EB-3, 72 h
Summary of the method: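 EBV-infected human Burkitt's lymphoma EB-3 cells seeded at 2 × 10^4 cells/well in RPMI-1640 with 10% FCS and 1% penicillin/streptomycin, cultured overnight at 37 °C, 5% CO2. Compounds added as 2-fold dilution series from DMSO stocks, top final concentration 50 or 100 μM; DMSO vehicle control. After 3 days, MTT added for 4 h. Formazan dissolved in acidic 2-propanol, A570 read minus A630. Three experiments in duplicate.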

[9] = target: T5, Protein deacetylase HDAC6 (Homo sapiens) (UniProt Q9UBN7); assay: Inhibition of human recombinant HDAC6 at 20 uM using [Ac-Leu-Gly-Lys(Ac)-AMC substrate incubated for 15 to 30 mins
T5 sequence (whole entry): T2 sequence (Q9UBN7 whole entry)
Summary of the method: (§1)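 Recombinant human enzyme (HDAC6 2.4 ng/μL; HDAC8 0.2 ng/μL final) in pH 8.0 Tris buffer with BSA. Ac-Leu-Gly-Lys(Ac)-AMC substrate at 20 μM for HDAC6 and 200 μM for HDAC8. Incubated 30 min at 37 °C, then trypsin development 15–30 min at room temperature. Fluorescence read at ex 360/em 460 nm.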

[10] = target: T6, Histone deacetylase 8 (Homo sapiens) (UniProt Q9BY41); assay: Inhibition of human recombinant HDAC8 at 20 uM using [Ac-Leu-Gly-Lys(Ac)-AMC substrate incubated for 15 to 30 mins; summary of the method: as §1
T6 sequence (whole entry): T3 sequence (Q9BY41 whole entry)

[11] = test system: EB-3; assay: Cytotoxic activity against human EB3 cells assessed as growth inhibition up to 25 uM after 3 days by MTT assay; type: functional, cell-based
Summary of the method: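 EB-3 (EBV-infected human Burkitt's lymphoma) cells seeded at 2 × 10^4 per well in RPMI-1640 with 10% FCS and 1% penicillin/streptomycin, cultured overnight at 37 °C, 5% CO2, then given compound or DMSO vehicle. 2-fold dilution series from DMSO stocks; 3 days exposure. MTT added for 4 h, formazan dissolved in acidic 2-propanol, A570 minus 630 nm. Three experiments in duplicate.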

Chain of Histone deacetylase 3 (O15379 whole entry): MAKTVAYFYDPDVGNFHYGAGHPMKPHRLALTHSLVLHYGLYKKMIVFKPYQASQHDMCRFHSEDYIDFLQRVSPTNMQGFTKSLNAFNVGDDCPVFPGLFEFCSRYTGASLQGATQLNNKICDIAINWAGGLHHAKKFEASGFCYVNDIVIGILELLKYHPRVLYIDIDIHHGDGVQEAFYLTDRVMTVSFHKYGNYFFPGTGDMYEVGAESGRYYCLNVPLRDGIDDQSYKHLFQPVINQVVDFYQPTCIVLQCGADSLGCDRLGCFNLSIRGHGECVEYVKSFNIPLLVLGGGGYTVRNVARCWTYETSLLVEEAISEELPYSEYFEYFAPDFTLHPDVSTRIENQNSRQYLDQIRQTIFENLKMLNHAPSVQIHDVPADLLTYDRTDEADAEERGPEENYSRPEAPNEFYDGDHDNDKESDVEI
Chain of Histone deacetylase 1 (Q13547 whole entry): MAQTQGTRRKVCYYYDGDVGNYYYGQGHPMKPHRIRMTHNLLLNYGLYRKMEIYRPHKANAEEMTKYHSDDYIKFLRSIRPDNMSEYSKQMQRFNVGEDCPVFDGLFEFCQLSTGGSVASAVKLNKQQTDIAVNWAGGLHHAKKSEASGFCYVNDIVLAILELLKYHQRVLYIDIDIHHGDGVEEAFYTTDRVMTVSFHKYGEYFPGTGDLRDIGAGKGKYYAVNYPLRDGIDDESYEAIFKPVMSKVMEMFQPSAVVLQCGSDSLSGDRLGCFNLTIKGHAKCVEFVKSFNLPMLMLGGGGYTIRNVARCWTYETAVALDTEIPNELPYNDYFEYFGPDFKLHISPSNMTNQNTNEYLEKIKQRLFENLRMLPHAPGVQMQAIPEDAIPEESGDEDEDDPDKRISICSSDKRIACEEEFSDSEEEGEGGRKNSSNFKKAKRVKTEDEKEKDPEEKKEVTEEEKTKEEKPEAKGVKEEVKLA
Chain of Histone deacetylase 2 (Q92769 whole entry): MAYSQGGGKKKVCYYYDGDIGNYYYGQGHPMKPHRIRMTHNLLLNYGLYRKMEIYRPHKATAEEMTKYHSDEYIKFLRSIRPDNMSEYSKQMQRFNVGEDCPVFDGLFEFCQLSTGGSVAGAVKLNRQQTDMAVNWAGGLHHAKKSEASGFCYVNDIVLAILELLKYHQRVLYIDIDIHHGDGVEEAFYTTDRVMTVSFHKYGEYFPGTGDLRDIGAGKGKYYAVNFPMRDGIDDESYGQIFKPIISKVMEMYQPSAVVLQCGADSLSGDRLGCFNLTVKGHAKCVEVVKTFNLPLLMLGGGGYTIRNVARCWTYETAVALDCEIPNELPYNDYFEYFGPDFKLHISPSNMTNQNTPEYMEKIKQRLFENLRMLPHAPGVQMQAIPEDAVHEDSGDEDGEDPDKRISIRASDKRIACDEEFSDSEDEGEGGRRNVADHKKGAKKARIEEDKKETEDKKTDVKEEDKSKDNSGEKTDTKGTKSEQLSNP

Structure (SMILES)	Ki [1]	Ki [2]	Ki [3]	Ki ([4]; read-out: Ki)	Ki [5]	Ki ([6]; read-out: Ki)	Ki [7]	inhibition [9]	inhibition [10]	Ki [4]	Ki [6]	GI50 [8]	growth inhibition (GI) [11]
CCC(=O)CCCCC[C@@H]1NC(=O)[C@H]2CCCCN2C(=O)[C@H]([C@@H](C)CC)NC(=O)[C@H](Cc2cn(OC)c3ccccc23)NC1=O [APICIDIN]	–	–	–	–	–	–	–	–	–	–	–	800 nM	–
CC(C)[C@H]1NC(=O)C[C@@H](C/C=C\CCC(=O)O)NC(=O)[C@@H](Cc2c[nH]c3ccccc23)NC(=O)[C@@H](C)NC1=O	300 nM	230 nM	200 nM	–	500 nM	4500 nM	900 nM	–	–	Not Active	–	–	inactive
CC(C)[C@H]1NC(=O)C[C@@H](CCCCCC(=O)O)NC(=O)[C@@H](Cc2ccc(O)cc2)NC(=O)[C@@H](C)NC1=O	300 nM	300 nM	1000 nM	3000 nM	200 nM	–	1000 nM	–	< 50%	–	Not Active	–	inactive
CC(C)[C@H]1NC(=O)[C@@H](C)[C@@H](C/C=C\CCC(=O)O)NC(=O)[C@@H](Cc2ccc(O)cc2)NC(=O)[C@@H](C)NC1=O	–	–	–	–	–	–	–	–	–	–	–	–	inactive
CC(C)[C@H]1NC(=O)[C@@H](C)[C@@H](C/C=C\CCC(N)=O)NC(=O)[C@@H](Cc2ccc(O)cc2)NC(=O)[C@@H](C)NC1=O	–	–	–	–	–	–	–	–	–	–	–	–	inactive
CC(C)[C@H]1NC(=O)[C@@H](C)[C@@H](C/C=C\CCC(=O)O)NC(=O)[C@@H](Cc2ccccc2)NC(=O)[C@@H](C)NC1=O	–	–	–	–	–	–	–	–	–	–	–	–	inactive

More lines, main results first:

Ki [1]	Ki [2]	Ki [3]	Ki ([4]; read-out: Ki)	Ki [5]	Ki ([6]; read-out: Ki)	Ki [7]	inhibition [9]	inhibition [10]	Ki [4]	Ki [6]	Structure (SMILES)	GI50 [8]	growth inhibition (GI) [11]
400 nM	600 nM	500 nM	3700 nM	600 nM	3000 nM	1100 nM	–	–	–	–	CC(C)[C@H]1NC(=O)C[C@@H](/C=C/CCCC(=O)O)NC(=O)[C@@H](Cc2c[nH]c3ccccc23)NC(=O)[C@@H](C)NC1=O	–	–
800 nM	1000 nM	900 nM	–	700 nM	–	2000 nM	< 50%	< 50%	Not Active	Not Active	CC(C)[C@H]1NC(=O)C[C@@H](CCCCCC(=O)O)NC(=O)[C@@H](Cc2ccccc2)NC(=O)[C@@H](C)NC1=O	–	–
900 nM	700 nM	600 nM	–	800 nM	–	1500 nM	< 50%	< 50%	Not Active	Not Active	CC(C)[C@H]1NC(=O)C[C@@H](C/C=C\CCC(=O)O)NC(=O)[C@@H](Cc2ccccc2)NC(=O)[C@@H](C)NC1=O	–	inactive
300 nM	300 nM	300 nM	6000 nM	300 nM	–	800 nM	–	–	–	Not Active	CC(C)[C@H]1NC(=O)C[C@@H](C/C=C\CCC(=O)O)NC(=O)[C@@H](Cc2ccc(O)cc2)NC(=O)[C@@H](C)NC1=O	–	inactive
1700 nM	1600 nM	1200 nM	–	1400 nM	6000 nM	3200 nM	< 50%	–	Not Active	–	CC(C)[C@H]1NC(=O)C[C@@H](/C=C/CCCC(=O)O)NC(=O)[C@@H](Cc2ccccc2)NC(=O)[C@@H](C)NC1=O	–	–
300 nM	170 nM	900 nM	1900 nM	500 nM	4300 nM	300 nM	–	–	–	–	CC(C)[C@H]1NC(=O)C[C@@H](CCCCCC(=O)O)NC(=O)[C@@H](Cc2c[nH]c3ccccc23)NC(=O)[C@@H](C)NC1=O	–	–
600 nM	700 nM	700 nM	2200 nM	500 nM	–	1300 nM	–	< 50%	–	Not Active	CC(C)[C@H]1NC(=O)C[C@@H](/C=C/CCCC(=O)O)NC(=O)[C@@H](Cc2ccc(O)cc2)NC(=O)[C@@H](C)NC1=O	–	inactive
